Activity calls are given as the source filed them. The rule behind the calls is not given here.
Experiments:
[1] = biological target: Protein kinase C delta type (Homo sapiens) (UniProt Q05655); assay: Inhibition of Protein kinase C delta type at 10 uM by luciferase assay
Procedure, shortened: (§1)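 Cell-free split-firefly-luciferase competitive binding assay: Cfluc-kinase fusion mRNA co-translated with Fos-Nfluc mRNA in rabbit reticulocyte lysate, 30 °C for 90 min, then frozen at −80 °C and thawed on ice. Luminescence read after luciferin reagent, in duplicate. Percent inhibition = 1 − (background-subtracted signal ÷ DMSO positive control).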

[2] = biological target: T1, Protein kinase C epsilon type (Homo sapiens) (UniProt Q02156); assay: Inhibition of Protein kinase C epsilon type at 10 uM by luciferase assay; procedure, shortened: as §1
T1 sequence (whole entry): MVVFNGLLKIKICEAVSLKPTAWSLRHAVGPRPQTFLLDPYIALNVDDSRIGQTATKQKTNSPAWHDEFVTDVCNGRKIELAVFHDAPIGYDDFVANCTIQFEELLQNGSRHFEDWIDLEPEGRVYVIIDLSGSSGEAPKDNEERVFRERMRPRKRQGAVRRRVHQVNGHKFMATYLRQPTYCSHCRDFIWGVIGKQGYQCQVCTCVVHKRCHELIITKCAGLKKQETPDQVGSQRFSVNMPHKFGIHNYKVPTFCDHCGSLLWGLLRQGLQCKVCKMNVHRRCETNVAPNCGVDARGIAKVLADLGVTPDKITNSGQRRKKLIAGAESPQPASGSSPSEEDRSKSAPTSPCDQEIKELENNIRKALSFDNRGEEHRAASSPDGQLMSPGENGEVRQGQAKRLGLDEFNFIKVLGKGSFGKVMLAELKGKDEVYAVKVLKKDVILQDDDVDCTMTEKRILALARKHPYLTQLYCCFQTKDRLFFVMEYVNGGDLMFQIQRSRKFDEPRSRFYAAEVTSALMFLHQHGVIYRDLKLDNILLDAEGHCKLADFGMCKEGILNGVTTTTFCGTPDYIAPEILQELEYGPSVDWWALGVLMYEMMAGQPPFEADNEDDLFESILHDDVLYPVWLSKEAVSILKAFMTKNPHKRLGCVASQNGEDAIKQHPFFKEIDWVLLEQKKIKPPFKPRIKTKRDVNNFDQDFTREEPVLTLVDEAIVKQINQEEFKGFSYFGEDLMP

[3] = biological target: Protein kinase C gamma type (Homo sapiens) (UniProt P05129); assay: Inhibition of Protein kinase C gamma type at 10 uM by luciferase assay; procedure, shortened: as §1
[4] = biological target: Protein kinase C eta type (Homo sapiens) (UniProt P24723); assay: Inhibition of Protein kinase C eta type at 10 uM by luciferase assay
Procedure, shortened: (§2)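 Cell-free split-luciferase competitive binding assay. Cfluc-kinase fusion mRNA was co-translated with Fos-Nfluc mRNA in rabbit reticulocyte lysate at 30 °C for 90 min, frozen at −80 °C overnight and thawed on ice. Lysate held tracer 2 at 120 nM final and inhibitor at 10 μM final (DMSO), 1 h at room temperature. Luciferin reagent was added and luminescence read (1 s integration), in duplicate.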

[5] = biological target: Protein kinase C theta type (Homo sapiens) (UniProt Q04759); assay: Inhibition of Protein kinase C theta type at 10 uM by luciferase assay; procedure, shortened: as §2
[6] = biological target: T2, Myotonin-protein kinase (Homo sapiens) (UniProt Q09013); assay: Inhibition of DMPK at 10 uM by luciferase assay; procedure, shortened: as §2
T2 sequence (whole entry): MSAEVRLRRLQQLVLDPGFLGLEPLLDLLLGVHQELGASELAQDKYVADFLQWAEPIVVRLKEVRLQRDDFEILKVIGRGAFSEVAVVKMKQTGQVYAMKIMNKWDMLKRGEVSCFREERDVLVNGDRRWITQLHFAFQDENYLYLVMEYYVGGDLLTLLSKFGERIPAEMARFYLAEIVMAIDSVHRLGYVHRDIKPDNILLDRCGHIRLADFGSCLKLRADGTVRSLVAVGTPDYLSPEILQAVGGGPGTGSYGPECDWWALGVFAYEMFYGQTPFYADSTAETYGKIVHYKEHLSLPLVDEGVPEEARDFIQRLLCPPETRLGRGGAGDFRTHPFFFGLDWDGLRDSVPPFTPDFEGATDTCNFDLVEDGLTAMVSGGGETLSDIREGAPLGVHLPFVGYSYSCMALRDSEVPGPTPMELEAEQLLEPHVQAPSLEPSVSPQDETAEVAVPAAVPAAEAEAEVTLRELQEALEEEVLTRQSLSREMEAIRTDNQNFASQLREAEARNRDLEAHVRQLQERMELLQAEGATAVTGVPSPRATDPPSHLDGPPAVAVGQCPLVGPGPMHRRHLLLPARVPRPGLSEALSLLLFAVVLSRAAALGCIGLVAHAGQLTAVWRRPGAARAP

[7] = biological target: Serine/threonine-protein kinase 32B (Homo sapiens) (UniProt Q9NY57); assay: Inhibition of STK32B at 10 uM by luciferase assay; procedure, shortened: as §2
[8] = Inhibition of Protein kinase A at 10 uM by luciferase assay; procedure, shortened: as §2
[9] = biological target: Aurora kinase B (Homo sapiens) (UniProt Q96GD4); assay: Inhibition of Aurora kinase B at 10 uM by luciferase assay; procedure, shortened: as §2
[10] = biological target: T3, Aurora kinase C (Homo sapiens) (UniProt Q9UQB9); assay: Inhibition of Aurora kinase C at 10 uM by luciferase assay; procedure, shortened: as §2
T3 sequence (whole entry): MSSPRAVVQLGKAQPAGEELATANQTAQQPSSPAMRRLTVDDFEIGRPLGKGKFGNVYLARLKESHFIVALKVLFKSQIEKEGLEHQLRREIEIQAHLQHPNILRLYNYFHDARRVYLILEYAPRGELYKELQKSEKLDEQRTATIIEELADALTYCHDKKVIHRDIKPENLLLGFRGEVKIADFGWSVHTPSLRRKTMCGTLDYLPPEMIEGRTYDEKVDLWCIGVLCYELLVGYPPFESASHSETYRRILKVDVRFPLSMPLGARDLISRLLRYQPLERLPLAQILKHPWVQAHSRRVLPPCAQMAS

[11] = biological target: T4, cAMP-dependent protein kinase catalytic subunit PRKX (Homo sapiens) (UniProt P51817); assay: Inhibition of PRKX at 10 uM by luciferase assay; procedure, shortened: as §2
T4 sequence (whole entry): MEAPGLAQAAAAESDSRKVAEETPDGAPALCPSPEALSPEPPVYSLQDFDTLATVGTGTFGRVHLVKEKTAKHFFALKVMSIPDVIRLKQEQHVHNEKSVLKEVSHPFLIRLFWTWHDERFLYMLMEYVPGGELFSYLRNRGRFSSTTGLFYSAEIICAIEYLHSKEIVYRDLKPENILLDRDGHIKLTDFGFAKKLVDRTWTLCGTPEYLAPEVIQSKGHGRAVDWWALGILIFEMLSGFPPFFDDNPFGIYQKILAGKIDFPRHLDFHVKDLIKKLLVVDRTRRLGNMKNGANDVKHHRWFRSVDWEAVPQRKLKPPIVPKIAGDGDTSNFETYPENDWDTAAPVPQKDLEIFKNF

[12] = biological target: T5, Serine/threonine-protein kinase Sgk2 (Homo sapiens) (UniProt Q9HBY8); assay: Inhibition of SGK2 at 10 uM by luciferase assay; procedure, shortened: as §2
T5 sequence (whole entry): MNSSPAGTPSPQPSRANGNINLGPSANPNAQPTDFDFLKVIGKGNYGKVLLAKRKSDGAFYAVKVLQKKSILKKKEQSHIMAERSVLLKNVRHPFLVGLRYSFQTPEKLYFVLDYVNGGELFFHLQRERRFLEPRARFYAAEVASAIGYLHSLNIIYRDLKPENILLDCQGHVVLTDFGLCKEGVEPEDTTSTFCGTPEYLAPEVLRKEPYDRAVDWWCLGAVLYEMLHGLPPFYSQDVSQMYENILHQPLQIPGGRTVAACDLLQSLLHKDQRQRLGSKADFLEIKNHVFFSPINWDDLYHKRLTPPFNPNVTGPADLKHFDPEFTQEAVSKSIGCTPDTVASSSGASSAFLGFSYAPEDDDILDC

[13] = biological target: T6, Serine/threonine-protein kinase Sgk3 (Homo sapiens) (UniProt Q96BR1); assay: Inhibition of SGK3 at 10 uM by luciferase assay; procedure, shortened: as §2
T6 sequence (whole entry): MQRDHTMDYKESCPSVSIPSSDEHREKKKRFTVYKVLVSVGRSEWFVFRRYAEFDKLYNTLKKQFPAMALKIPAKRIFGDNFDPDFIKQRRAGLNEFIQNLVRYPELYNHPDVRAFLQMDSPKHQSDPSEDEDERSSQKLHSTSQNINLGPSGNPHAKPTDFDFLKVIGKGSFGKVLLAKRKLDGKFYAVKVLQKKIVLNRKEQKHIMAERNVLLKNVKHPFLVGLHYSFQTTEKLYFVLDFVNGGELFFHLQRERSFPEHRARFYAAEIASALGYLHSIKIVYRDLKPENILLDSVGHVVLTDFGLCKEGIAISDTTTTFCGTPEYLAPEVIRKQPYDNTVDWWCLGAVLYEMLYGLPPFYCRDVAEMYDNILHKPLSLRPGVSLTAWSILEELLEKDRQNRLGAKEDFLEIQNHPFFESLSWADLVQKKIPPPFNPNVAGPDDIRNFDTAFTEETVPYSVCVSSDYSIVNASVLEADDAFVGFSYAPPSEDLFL

[14] = biological target: RAC-alpha serine/threonine-protein kinase (Homo sapiens) (UniProt P31749); assay: Inhibition of AKT1 at 10 uM by luciferase assay; procedure, shortened: as §1
[15] = biological target: RAC-beta serine/threonine-protein kinase (Homo sapiens) (UniProt P31751); assay: Inhibition of AKT2 at 10 uM by luciferase assay; procedure, shortened: as §1
[16] = biological target: RAC-gamma serine/threonine-protein kinase (Homo sapiens) (UniProt Q9Y243); assay: Inhibition of AKT3 at 10 uM by luciferase assay; procedure, shortened: as §1
Chain of RAC-gamma serine/threonine-protein kinase (Homo sapiens) (Q9Y243 whole entry): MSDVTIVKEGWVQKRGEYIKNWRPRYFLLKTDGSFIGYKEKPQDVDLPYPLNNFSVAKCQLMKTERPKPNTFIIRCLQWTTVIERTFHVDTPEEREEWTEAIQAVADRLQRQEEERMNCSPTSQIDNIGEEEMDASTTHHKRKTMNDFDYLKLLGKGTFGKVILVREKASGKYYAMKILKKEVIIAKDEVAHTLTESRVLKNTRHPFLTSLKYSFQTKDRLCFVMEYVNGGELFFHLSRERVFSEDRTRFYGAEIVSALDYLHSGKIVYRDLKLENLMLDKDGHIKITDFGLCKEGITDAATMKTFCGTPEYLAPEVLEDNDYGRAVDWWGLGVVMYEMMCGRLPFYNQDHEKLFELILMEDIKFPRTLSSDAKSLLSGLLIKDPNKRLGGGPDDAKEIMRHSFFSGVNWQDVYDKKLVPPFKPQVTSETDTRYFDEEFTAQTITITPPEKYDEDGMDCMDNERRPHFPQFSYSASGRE

Chain of Protein kinase C theta type (Homo sapiens) (Q04759 whole entry, looked up): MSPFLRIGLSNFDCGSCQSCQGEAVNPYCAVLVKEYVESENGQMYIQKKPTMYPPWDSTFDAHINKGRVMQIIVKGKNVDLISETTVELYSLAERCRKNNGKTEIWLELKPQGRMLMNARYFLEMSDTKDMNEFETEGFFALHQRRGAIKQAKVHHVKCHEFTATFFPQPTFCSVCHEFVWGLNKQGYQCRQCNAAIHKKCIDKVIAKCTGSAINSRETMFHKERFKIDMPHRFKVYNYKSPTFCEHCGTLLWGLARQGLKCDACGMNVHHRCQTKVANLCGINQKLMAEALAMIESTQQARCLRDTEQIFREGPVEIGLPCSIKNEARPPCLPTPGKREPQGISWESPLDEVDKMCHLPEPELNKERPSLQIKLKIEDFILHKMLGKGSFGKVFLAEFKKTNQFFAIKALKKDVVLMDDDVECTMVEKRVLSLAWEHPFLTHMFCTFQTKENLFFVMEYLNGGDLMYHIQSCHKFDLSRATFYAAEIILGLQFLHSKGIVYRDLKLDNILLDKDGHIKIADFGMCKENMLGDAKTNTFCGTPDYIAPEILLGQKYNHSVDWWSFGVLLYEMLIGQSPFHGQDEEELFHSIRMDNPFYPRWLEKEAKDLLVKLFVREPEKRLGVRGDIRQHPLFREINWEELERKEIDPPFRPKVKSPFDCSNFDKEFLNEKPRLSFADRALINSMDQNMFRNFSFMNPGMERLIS
Chain of Serine/threonine-protein kinase 32B (Homo sapiens) (Q9NY57 whole entry): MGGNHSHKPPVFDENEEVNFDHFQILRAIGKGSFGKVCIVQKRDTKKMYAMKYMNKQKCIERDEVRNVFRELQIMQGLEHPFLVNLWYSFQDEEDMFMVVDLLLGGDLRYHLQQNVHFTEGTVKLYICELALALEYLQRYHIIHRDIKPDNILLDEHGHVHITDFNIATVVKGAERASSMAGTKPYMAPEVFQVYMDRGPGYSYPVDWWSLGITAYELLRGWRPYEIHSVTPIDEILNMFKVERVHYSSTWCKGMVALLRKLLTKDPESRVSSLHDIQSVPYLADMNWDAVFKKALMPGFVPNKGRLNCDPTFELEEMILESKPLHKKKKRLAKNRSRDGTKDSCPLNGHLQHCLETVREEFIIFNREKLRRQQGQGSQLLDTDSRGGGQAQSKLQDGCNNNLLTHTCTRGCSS
Chain of Protein kinase C eta type (Homo sapiens) (P24723 whole entry, the tested form may be a part): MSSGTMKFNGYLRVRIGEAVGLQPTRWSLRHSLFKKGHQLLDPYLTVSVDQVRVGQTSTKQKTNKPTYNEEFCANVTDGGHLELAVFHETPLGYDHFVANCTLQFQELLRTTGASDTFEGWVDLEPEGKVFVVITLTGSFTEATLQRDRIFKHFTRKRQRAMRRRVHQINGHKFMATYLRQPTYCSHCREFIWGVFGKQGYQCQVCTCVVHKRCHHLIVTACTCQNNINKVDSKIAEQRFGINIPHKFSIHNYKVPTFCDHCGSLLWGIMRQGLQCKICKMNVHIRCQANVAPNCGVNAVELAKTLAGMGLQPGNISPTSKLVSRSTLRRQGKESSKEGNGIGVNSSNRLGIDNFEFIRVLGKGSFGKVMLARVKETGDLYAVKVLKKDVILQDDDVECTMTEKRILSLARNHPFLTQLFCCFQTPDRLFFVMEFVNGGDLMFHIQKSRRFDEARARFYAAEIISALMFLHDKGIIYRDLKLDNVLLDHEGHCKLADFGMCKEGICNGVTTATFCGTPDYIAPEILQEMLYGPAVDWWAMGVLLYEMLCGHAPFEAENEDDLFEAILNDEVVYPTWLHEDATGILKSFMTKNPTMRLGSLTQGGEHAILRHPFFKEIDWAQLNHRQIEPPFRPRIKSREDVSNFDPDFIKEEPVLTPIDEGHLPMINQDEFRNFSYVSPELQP
Chain of Aurora kinase B (Homo sapiens) (Q96GD4 whole entry): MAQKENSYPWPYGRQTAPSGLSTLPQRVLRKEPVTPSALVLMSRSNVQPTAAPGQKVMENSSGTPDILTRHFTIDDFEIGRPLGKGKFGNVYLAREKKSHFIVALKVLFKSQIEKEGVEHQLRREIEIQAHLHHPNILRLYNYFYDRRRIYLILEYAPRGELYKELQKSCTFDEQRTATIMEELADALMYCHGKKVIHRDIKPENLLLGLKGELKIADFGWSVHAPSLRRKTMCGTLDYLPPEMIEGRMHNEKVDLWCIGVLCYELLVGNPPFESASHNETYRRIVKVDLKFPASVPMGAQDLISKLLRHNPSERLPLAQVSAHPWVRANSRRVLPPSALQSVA
Chain of Protein kinase C delta type (Homo sapiens) (Q05655 whole entry, looked up, the tested form may be a part): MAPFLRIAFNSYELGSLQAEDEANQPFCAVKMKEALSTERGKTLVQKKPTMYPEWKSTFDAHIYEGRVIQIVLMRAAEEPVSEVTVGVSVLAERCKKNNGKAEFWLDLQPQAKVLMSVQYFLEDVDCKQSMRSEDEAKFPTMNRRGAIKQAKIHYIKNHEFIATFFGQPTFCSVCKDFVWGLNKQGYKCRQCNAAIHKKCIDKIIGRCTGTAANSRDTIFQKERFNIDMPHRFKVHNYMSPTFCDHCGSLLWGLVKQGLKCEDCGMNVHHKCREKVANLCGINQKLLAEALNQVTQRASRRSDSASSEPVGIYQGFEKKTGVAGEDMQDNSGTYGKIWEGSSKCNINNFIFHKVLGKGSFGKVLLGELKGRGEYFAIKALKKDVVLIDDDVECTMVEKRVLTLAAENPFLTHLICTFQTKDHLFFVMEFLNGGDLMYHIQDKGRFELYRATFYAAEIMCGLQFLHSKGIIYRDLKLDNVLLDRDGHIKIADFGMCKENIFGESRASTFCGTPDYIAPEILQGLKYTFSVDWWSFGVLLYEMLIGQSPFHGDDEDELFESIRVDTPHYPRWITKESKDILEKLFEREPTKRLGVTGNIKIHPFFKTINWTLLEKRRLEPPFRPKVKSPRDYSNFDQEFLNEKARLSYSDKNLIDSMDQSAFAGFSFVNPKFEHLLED
Chain of RAC-alpha serine/threonine-protein kinase (Homo sapiens) (P31749 whole entry): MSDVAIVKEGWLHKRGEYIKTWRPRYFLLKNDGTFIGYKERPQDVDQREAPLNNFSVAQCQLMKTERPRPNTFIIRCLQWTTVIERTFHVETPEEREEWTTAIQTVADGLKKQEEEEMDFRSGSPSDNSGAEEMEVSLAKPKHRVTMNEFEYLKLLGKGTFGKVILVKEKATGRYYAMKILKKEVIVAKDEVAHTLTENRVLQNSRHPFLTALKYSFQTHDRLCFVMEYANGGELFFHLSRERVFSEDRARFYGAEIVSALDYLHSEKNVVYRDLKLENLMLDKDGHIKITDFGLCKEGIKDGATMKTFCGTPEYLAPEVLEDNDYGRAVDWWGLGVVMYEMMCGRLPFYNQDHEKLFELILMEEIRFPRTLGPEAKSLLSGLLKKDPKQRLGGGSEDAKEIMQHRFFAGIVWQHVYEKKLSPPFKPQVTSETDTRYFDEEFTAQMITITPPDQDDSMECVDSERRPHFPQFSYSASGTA
Chain of RAC-beta serine/threonine-protein kinase (Homo sapiens) (P31751 whole entry): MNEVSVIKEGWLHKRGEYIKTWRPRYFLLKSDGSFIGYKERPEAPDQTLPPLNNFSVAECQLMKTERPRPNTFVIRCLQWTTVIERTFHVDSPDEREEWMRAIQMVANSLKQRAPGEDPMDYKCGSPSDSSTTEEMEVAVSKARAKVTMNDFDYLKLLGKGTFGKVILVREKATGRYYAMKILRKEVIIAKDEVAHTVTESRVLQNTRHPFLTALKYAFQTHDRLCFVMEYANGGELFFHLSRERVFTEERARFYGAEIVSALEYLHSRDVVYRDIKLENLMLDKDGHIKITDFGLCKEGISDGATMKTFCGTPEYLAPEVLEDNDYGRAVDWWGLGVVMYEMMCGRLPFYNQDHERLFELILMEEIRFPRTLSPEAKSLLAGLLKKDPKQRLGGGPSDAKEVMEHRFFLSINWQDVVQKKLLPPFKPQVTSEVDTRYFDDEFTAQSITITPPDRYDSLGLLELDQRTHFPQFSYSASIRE

Question: What does the source list for `Cn1cc(C2=C(c3cn(CCCSC(=N)N)c4ccccc34)C(=O)NC2=O)c2ccccc21`?
Answer: inhibition [1]: 47%; inhibition [2]: 47%; inhibition [3]: 47%; inhibition [4]: 47%; inhibition [5]: 47%

Question: Which results are given for `O=C1NC(=O)c2cc(Nc3ccc(F)cc3)c(Nc3ccc(F)cc3)cc21`?
Answer: inhibition [6]: 30%; inhibition [3]: 22%

Question: With `CC(C)(C)n1nc(-c2ccc(Cl)cc2)c2c(N)ncnc21` as the compound, how does the inhibition [7] read?
Answer: > 40%

Question: And the inhibition [6]?
Answer: 32%

Question: And the inhibition [8]?
Answer: 19%

Question: For `COc1cc2c(Nc3ccc(NC(=O)c4ccccc4)cc3)ncnc2cc1OCCCN1CCOCC1`, which inhibition [9] is on record?
Answer: > 50%

Question: What about the inhibition [10] of the same compound?
Answer: > 50%

Question: With `O=S(=O)(c1cccc2cnccc12)N1CCCNCC1` as the compound, how does the inhibition [8] read?
Answer: Active

Question: What about the inhibition [11] of the same compound?
Answer: Active

Question: Which inhibition [3] does the source give for `CN(C)CCCn1cc(C2=C(c3c[nH]c4ccccc34)C(=O)NC2=O)c2ccccc21` here?
Answer: inactive

Question: What about the inhibition [4] of the same compound?
Answer: inactive

Question: And the inhibition [5]?
Answer: inactive

Question: Which inhibition [7] does the source give for `CO[C@@H]1[C@H](N(C)C(=O)c2ccccc2)C[C@H]2O[C@]1(C)n1c3ccccc3c3c4c(c5c6ccccc6n2c5c31)C(=O)NC4` here?
Answer: Active

Question: With `C[C@@H](N)[C@H]1CC[C@H](C(=O)Nc2ccncc2)CC1` as the compound, how does the inhibition [11] read?
Answer: Active

Question: For `O=S(=O)(NCCNC/C=C/c1ccc(Br)cc1)c1cccc2cnccc12`, which inhibition [12] is on record?
Answer: 20%

Question: And the inhibition [13]?
Answer: 20%

Question: What about the inhibition [8] of the same compound?
Answer: > 65%

Question: What about the inhibition [4] of the same compound?
Answer: 20%

Question: What about the inhibition [5] of the same compound?
Answer: 20%

Question: What about the inhibition [11] of the same compound?
Answer: > 65%

Question: Which results are given for `NC(=O)Nc1sc(-c2ccc(F)cc2)cc1C(N)=O`?
Answer: inhibition [9]: > 25%; inhibition [10]: > 25%; inhibition [4]: Active

Question: What does the source list for `Cc1ccc(-c2nn(C(C)(C)C)c3ncnc(N)c23)cc1`?
Answer: inhibition [7]: > 40%; inhibition [6]: 32%; inhibition [8]: 19%

Question: Which inhibition [14] does the source give for `O=C1NC(=O)c2c1c1c3ccccc3[nH]c1c1[nH]c3ccccc3c21` here?
Answer: inactive

Question: And the inhibition [15]?
Answer: inactive

Question: And the inhibition [16]?
Answer: inactive

Question: What about the inhibition [1] of the same compound?
Answer: inactive

Question: What about the inhibition [2] of the same compound?
Answer: inactive

Question: And the inhibition [3]?
Answer: inactive

Question: With `Cc1[nH]c(/C=C2\C(=O)Nc3ccc(S(=O)(=O)Cc4c(Cl)cccc4Cl)cc32)c(C)c1C(=O)N1CCC[C@@H]1CN1CCCC1` as the compound, how does the inhibition [9] read?
Answer: > 25%

Question: And the inhibition [10]?
Answer: > 25%

Question: For `Fc1ccc(Cl)cc1-c1nc(Nc2ccncc2)c2nccnc2n1`, which inhibition [14] is on record?
Answer: > 25%

Question: And the inhibition [15]?
Answer: > 25%

Question: What about the inhibition [16] of the same compound?
Answer: > 25%

Question: And the inhibition [2]?
Answer: > 25%

Question: What about the inhibition [4] of the same compound?
Answer: > 25%

Question: What about the inhibition [5] of the same compound?
Answer: > 25%

Question: Which inhibition [11] does the source give for `O=S(=O)(c1cccc2c(Cl)cccc12)N1CCCNCC1` here?
Answer: inactive

Question: Which inhibition [12] does the source give for `O=C1NC(=O)c2c1c1c3ccccc3n3c1c1c2c2ccccc2n1C1CCC3O1` here?
Answer: > 60%

Question: What does the source list for `COc1cc2ncn(-c3cc(OCc4ccccc4C(F)(F)F)c(C(N)=O)s3)c2cc1OC`?
Answer: inhibition [9]: > 25%; inhibition [10]: > 25%

Question: For `O=S(=O)(c1cccc2c(O)nccc12)N1CCCNCC1`, which inhibition [11] is on record?
Answer: Active

Question: Which results are given for `O=C(c1ccc(Nc2nccc(-c3cc4ccccc4s3)n2)cc1)N1CCC(N2CCCC2)CC1`?
Answer: inhibition [12]: > 60%; inhibition [13]: > 60%; inhibition [9]: > 29%; inhibition [2]: > 29%; inhibition [4]: 83%; inhibition [5]: > 29%; inhibition [11]: > 29%

— ChEMBL document CHEMBL2086354, “Testing the promiscuity of commercial kinase inhibitors against the AGC kinase group using a split-luciferase screen” (J Med Chem, 2012)
